# Most compounds without a hit are left out; they make up all but 3.7% or so of the library.
# KCNQ1 block: blocks the human KCNQ1 potassium channel | P51787 | CHO-K1 KCNQ1, FluxOR thallium flux fluorescence; active compounds read high | B-score at 10 µM | 1.3% of 310,000 active;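 active means compounds whose thallium flux B-score, printed positive for inhibition, exceeds three library SD while starting fluorescence stays within three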;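 further: channel opened by potassium depolarization with thallium stimulus after 20 min compound exposure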
# KCNK3 inh: human KCNK3 channel inhibition, primary screen | O14649 | CHO-KCNK3 thallium flux, FluxOR fluorescence; active compounds read low | B-score at 10 µM | 0.84% of 340,000 active | AID 602410;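 active means B-score under library mean minus 4 SD, starting fluorescence ratio at most library mean plus 5 SD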;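 further: more negative B-score means stronger inhibition of thallium flux through KCNK3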
# KCNK9 inh: inhibitors of human KCNK9 two-pore domain potassium channel. HEK293 KCNK9, FluxOR thallium flux fluorescence; active compounds read low. B-score at 10 µM. 1.2% of 310,000 active;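 active means ratio B-score over 3 SD below the library mean, with starting fluorescence within 5 SD of its mean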;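 further: negative B-score means less thallium flux so channel inhibition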
# KCNQ1 pot: potentiators or activators of human KCNQ1 potassium channel; CHO-K1 KCNQ1, thallium flux FluxOR fluorescence; active compounds read high; 0.35% of 310,000 active; B-score at 10 µM; AID 2648; P51787;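 active means fluorescence ratio B-score, a plate-corrected score, at least three library SD, with initial intensity B-score within 5 SD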
#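 Medium – assay buffer, equal DMSO in all wells · Material – CHO-K1 cell line with stable KCNQ1 potassium channel expression · Signal – kinetic FluxOR thallium fluorescence, 10-s 1-Hz baseline, 110-s post-stimulus read · Compound – single concentration per compound, DMSO matched to controls · Schedule – 37 °C overnight plating, 90-min dark dye load, 20-min compound pretreatment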
# hERG protect: hERG (human) protection from proarrhythmic block; Q12809; CHO-hERG, FluxOR thallium flux, dofetilide IC70 present; activation (rescue from dofetilide block), less the hit threshold, % at 10 µM; 0.51% of 310,000 active; AID 1511;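 active means activation above the mean of controls blocked by dofetilide plus 5 SD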;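 further: thallium influx through hERG after potassium depolarization seen as dye fluorescence rise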
# Kir21 inh: Kir2.1 (mouse) channel inhibition; AID 1672; 0.85% of 310,000 active; B-score at 10 µM; HEK293-Kir2.1, FluxOR thallium flux fluorescence; active compounds read low;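 active means fluorescence ratio B-score at or below minus 3 SD of library scores, with starting-brightness B-score within 2 SD, cut at about -4.2 in these data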;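 further: channel flux triggered by added potassium and thallium sulfate stimulus; B-score of peak minus minimum fluorescence over baseline after thallium stimulus; more negative B-score means stronger Kir2.1 block with less thallium influx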
# Target sequence (P35561 whole entry, looked up): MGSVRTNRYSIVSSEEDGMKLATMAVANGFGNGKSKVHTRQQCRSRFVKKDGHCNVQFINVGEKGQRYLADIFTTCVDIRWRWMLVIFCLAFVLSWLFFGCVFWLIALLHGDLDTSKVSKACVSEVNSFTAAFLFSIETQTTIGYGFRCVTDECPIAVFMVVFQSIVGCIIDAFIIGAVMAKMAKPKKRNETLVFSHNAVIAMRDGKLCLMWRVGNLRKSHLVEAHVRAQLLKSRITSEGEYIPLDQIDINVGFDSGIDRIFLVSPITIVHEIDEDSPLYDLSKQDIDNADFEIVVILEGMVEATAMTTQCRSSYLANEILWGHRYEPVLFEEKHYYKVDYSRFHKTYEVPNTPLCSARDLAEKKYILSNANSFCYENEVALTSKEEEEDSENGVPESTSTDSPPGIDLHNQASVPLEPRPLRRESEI
# KCNK9 inh conf: confirmation of human KCNK9 potassium channel inhibitors | inhibition, % at 10 µM | 43% of 4,900 active | HEK293 KCNK9 cells, FluxOR thallium flux fluorescence | shares compounds with KCNK9 inh | AID 492992;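 active means thallium signal inhibited by more than 5 SD of the compound-free buffer control wells, on both duplicate plates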;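 further: 0% = assay buffer control wells without compound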
# Kir2-1 spec: mouse Kir2.1 off-target activity of KCNK9 modulators; shares compounds with KCNK9 inh; Kir2.1 cells, FluxOR thallium flux fluorescence; inhibition, % at 10 µM; 4% of 4,900 active; AID 492993;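 active means thallium signal drop more than 5 SD beyond the mean of the no-compound control wells, seen in both duplicate plates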;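 further: signal is fluorescence rise after thallium addition divided by baseline fluorescence; plate controls were assay buffer only for no effect and full block by chlorpromazine control for full effect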
# HEK293 Tl ctr: second check of KCNK9 modulator effects in non-induced HEK293 cells; shares compounds with KCNK9 inh; FluxOR thallium flux; inhibition, % at 10 µM; 40% of 4,900 active; AID 492997;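 active means thallium signal drop beyond 5 SD of the untreated control mean, on both duplicate plates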;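 further: plate controls were buffer only IC0 wells for no effect and SID17386958 at its maximal inhibitory level for full effect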
# * = called active by the depositor; i = inactive; . = no result given.
SMILES,KCNQ1 block,KCNK3 inh,KCNK9 inh,KCNQ1 pot,hERG protect,Kir21 inh,KCNK9 inh conf,Kir2-1 spec,HEK293 Tl ctr
CCOc1ccc(CN(C)Cc2cc(=O)oc3cc(C)c(Cl)cc23)cc1,i,i,i,i,-2,1.6,.,.,.
COc1ccc(Cl)cc1Nc1nc(-c2sc(NC(=O)CC(C)C)nc2C)cs1,i,i,-13*,i,-7,-1.1,41%*,i,34%*
C=CCc1ccccc1OCC(O)CN1CCN(CCN2C(=O)c3cccc4cccc(c34)C2=O)CC1 (stereo unspecified),i,i,i,i,-31,-2.2,i,i,i
Cc1cc(C(=O)COC(=O)C2CCN(C(=O)c3ccc(Cl)cc3)CC2)c(C)n1CC1CCCO1 (stereo unspecified),i,i,i,i,-15,-0.2,i,i,i
CCCN1C(=O)/C(=C/c2ccc(N3CCCC3)c(C)c2)NC1=S,i,i,i,i,-16,-4,.,.,.
Cc1ccc([N+](=O)[O-])c(OCCN2CCC(Cc3ccccc3)CC2)c1,i,i,i,i,-29,-1.6,i,i,i
Cc1ccc(S(=O)(=O)N2CCCCC2)cc1NS(=O)(=O)c1cccc(C(=O)O)c1,i,i,i,i,-7,-0.53,.,.,.
CC(C)(C)n1nc2c(c1NC(=O)COc1ccc(Cl)cc1)CSC2,i,i,-11*,i,-12,1.5,45%*,i,50%*
COc1ccc2nc(NC(=O)CCNC(=O)c3ccco3)sc2c1,.,i,.,.,.,.,.,.,.
CC1CCCC(NC(=O)Cn2c(Cl)nc3c2c(=O)n(C)c(=O)n3C)C1C (stereo unspecified),.,i,.,.,.,.,.,.,.
CC(=O)c1cccc(CN2CCCC(N3CCN(c4ccccc4F)CC3)C2)c1 (stereo unspecified),i,i,i,i,-4,2.6,i,i,i
O=C(COC(=O)/C=C/c1ccc(S(=O)(=O)N2CCOCC2)cc1)Nc1ccccc1F,.,i,.,.,.,.,.,.,.
O=C1/C(=C/c2cccc(F)c2)SC(=S)N1NS(=O)(=O)c1ccccc1,i,i,i,i,-2,-4.6,i,i,i
Cn1c(=O)c2c(n(Cc3ccccc3)c1=O)NC(=O)C2CC(=O)NCc1cccc(Cl)c1 (stereo unspecified),i,i,i,i,-6,0.26,.,.,.
O=C1c2ccccc2C(=O)N1CCCCN(C(=O)c1ccc(Cl)s1)c1ccc(Cl)cc1,i,i,i,i,-7,0.39,.,.,.
COc1ccc(C(=O)C2CCCN(C(=O)c3ccc4cc[nH]c4c3)C2)c(C)c1 (stereo unspecified),i,i,i,i,-21,-0.42,i,i,i
O=C(/C=C/c1ccc(OC(F)F)cc1)OCC(=O)N1CCC(c2ccccc2)=N1,.,i,.,.,.,.,.,.,.
CC1Cc2cc(/C(O)=C3\C(=O)C(=O)N(CCN(C)C)C3c3ccccc3F)ccc2O1 (stereo unspecified),i,i,i,i,-15,1.6,.,.,.
Cc1ccc(NC(=O)CN2CCc3cc4c(cc3C2C)OCCCO4)cc1C (stereo unspecified),i,i,i,i,-11,0.24,i,i,31%*
COc1ccc(NC(=O)CN(C)C(=O)c2cc(-c3ccccc3)nc3ccccc23)cc1,i,i,i,i,-13,-1.2,.,.,.
COc1cccc(NC(=O)[C@H](CC(C)C)NC(=O)N2CCn3c2nc2ccccc23)c1,i,i,-9.9*,i,-6,0.32,i,i,i
Cc1cccc(C(=O)NC(=S)Nc2ccc(Cc3ccncc3)cc2)c1,i,i,i,i,-4,0.14,i,i,i
COc1ccc(Cc2nnc(SC(C)C(=O)Nc3ccc(C(N)=O)cc3)o2)cc1 (stereo unspecified),i,i,i,i,-14,-1.8,.,.,.
Cc1cc(-c2cc(C(=O)Nc3ccccc3)on2)nc(NC2CCCC2)n1,i,.,i,i,-10,0.22,.,.,.
N#C/C(=C\c1c(Cl)cccc1Cl)c1nc2ccccc2[nH]1,i,i,-8.8*,i,-13,-1,46%*,i,i
SMILES,KCNQ1 block,KCNK3 inh,KCNK9 inh,KCNQ1 pot,hERG protect,Kir21 inh,KCNK9 inh conf,Kir2-1 spec,HEK293 Tl ctr
Cc1cccc(-c2nc(CSCC(=O)NCc3cccs3)c(C)o2)c1,i,i,i,i,-15,-0.69,i,i,i
CCN(CC(=O)NCc1ccc(F)cc1)C(=O)c1cccnc1SC,i,i,i,i,-10,-0.4,.,.,.
Cc1ccccc1Cn1nc(C)c(NC(=O)c2noc3c2CCc2ccccc2-3)c1C,i,i,i,i,-12,-0.05,i,i,i
Nn1cnc2c(c1=O)C1(CCCCC1)Cc1ccccc1-2,i,i,i,i,-8,-0.06,.,.,.
COc1cc(S(=O)(=O)n2c(C)nc3ccccc32)ccc1F,i,i,i,i,-3,0.73,.,.,.
Oc1cc(-c2ccccc2)c2ccccc2c1,8*,i,-11*,i,-17,-4.6*,49%*,i,34%*
Fc1cccc(NC(=S)NCCCN2CCOCC2)c1,i,i,i,i,-12,0.37,.,.,.
CC(C)c1ccc(CNC(=O)C2CCCN2S(=O)(=O)c2ccccc2)cc1 (stereo unspecified),i,i,i,i,-5,1.2,.,.,.
Cc1ccc(OCC(=O)c2ccc3c(c2)CCCC3)cc1C,i,i,i,i,-3,1.1,i,i,i
N#C/C(=C(/O)CCl)c1nc(-c2ccccc2)cs1,i,i,i,i,-14,-0.01,.,.,.
CN(C)c1ccc(C=c2c3cc([N+](=O)[O-])ccc3n3c2cc(-c2ccccc2)[n+]3C)cc1,.,i,.,.,.,.,.,.,.
CCN(CC)S(=O)(=O)c1cnccc1N1CCN(c2cccc(Cl)c2)CC1,i,i,-9.8*,i,-1,2.5,36%*,i,27%*
O=C(NCc1cccs1)c1cc(-c2ccccc2)nn1CC1CC(c2cccc([N+](=O)[O-])c2)=NO1 (stereo unspecified),i,i,i,i,-4,-0.11,.,.,.
CCOC(=O)c1sc(-c2ccccc2)cc1NC(=O)Nc1ccccc1,i,i,i,i,-11,2,i,i,i

# Screening results: PubChem BioAssay, Johns Hopkins Ion Channel Center
